Mcl1-Bid inh = Mcl-1/Bid binding inhibitors, primary screen, biochemical, TR-FRET, 1536-well; actives 0.97% (n = 220,000); AID 1021, 2008; TR-FRET Mcl-1/Bid-Dy647 peptide binding; inhibition, % at 21.7 µM;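 active = compounds that cut the binding signal by more than half at the single screening dose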;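 note: His-tagged Mcl-1 with europium anti-His antibody binding Bid BH3 peptide; 0% = Mcl-1 plus peptide wells and 100% = peptide-only wells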
14-3-3 Bad PPI = inhibitors of 14-3-3 zeta/Bad binding, primary screen, biochemical, TR-FRET, bovine 14-3-3 zeta; 14-3-3 protein zeta/delta (Bos taurus), P63103; TR-FRET 14-3-3zeta/Dy647-pBad peptide displacement, 1 h; inhibition, % at 21.7 µM; actives 0.71% (n = 220,000); AID 781, 2007;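 active = inhibition above about 70%, limit read from the data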;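 note: 0% = full 14-3-3 plus peptide FRET controls and 100% = background without 14-3-3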
Hck Nef HTS = inhibitors of Nef-activated human Hck kinase, primary screen, biochemical, Z-Lyte FRET, 384-well, Hck-YEEI; Tyrosine-protein kinase HCK (Homo sapiens), P08631; Recombinant Hck-YEEI plus Nef, Z-Lyte FRET kinase assay; inhibition, % at 20 µM; actives 0.68% (n = 220,000); AID 463187, 2010;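 active = Hck-Nef kinase inhibition above about 50%, limit read from the data; inactive = inhibition below that limit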;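 note: 0% = DMSO with Hck plus Nef and 100% = Hck alone without Nef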
Target sequence (P08631 whole entry, looked up): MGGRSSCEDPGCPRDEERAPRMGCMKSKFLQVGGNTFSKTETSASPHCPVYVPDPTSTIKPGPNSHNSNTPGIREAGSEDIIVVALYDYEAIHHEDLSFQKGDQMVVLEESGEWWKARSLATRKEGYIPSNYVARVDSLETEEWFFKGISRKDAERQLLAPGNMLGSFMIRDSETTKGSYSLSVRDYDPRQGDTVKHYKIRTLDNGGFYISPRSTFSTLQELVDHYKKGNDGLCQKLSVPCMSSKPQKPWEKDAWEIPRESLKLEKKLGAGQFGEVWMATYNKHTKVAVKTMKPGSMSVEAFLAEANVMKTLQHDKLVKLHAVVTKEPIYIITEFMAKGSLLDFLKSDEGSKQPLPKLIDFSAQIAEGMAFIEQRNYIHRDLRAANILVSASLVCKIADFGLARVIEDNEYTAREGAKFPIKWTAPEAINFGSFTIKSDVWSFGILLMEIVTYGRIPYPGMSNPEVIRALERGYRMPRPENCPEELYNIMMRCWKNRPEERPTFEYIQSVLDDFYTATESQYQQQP
Mcl1 Noxa PPI = Mcl-1/Noxa binding inhibitors, primary screen, biochemical, TR-FRET, 1536-well | actives 1.5% (n = 220,000) | inhibition, % at 21.7 µM | TR-FRET Mcl-1/Noxa peptide binding, 2 h;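 active = compounds that cut the protein-peptide binding signal by more than 50% relative to plate controls in a single-dose test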;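 note: His-tagged Mcl-1 with rhodamine Noxa BH3 peptide and terbium anti-His antibody; 0% = Mcl-1 plus Noxa peptide wells and 100% = peptide-only wells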
Biofilm kill mix = clotrimazole potentiators killing C. albicans biofilm, primary screen, 4-compound mixtures; C. albicans biofilm persisters + clotrimazole, fluorescence viability; primary screen in compound mixtures of four per well; inhibition, % at 7.6 µM; actives 0.02% (n = 120,000);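 active = inhibition above 30.3% in the primary screen of four-compound pools, then above 30% when the compound was retested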;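 note: compounds exposed to preformed 24 h biofilms for 48 h; 0% = untreated biofilm control and 100% = clotrimazole plus chlorhexidine kill blank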
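Incubation: 24 h biofilm formation, then 48 h compound exposure, 37 °C | Material: C. albicans biofilms | Buffer or medium: RPMI/MOPS medium, pH 7.0 | Measured by: 2-h Alamar Blue fluorescence, 535/590 nm excitation/emission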
Bim-Mcl-1 = inhibitors of Bim peptide binding to Mcl-1, primary screen, biochemical, bead-based flow cytometry, multiplex. actives 0.1% (n = 190,000). inhibition, % at 10 µM. Bim peptide-Mcl-1 binding. Induced myeloid leukemia cell differentiation protein Mcl-1 (Homo sapiens), Q07820. AID 1009, 2008; in the data active = inhibition above about 40%;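 note: 0% = no compound tracer wells and 100% = peptide blocker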
Numbers without * were called inactive; . = not tested or not shown. Shown are actives, neighbours in structure and some others; about 3.2% of the full set was active somewhere.

SMILES	Mcl1-Bid inh	14-3-3 Bad PPI	Hck Nef HTS	Mcl1 Noxa PPI	Biofilm kill mix	Bim-Mcl-1
CCCCSc1nc(C)nc2c1c(=O)n(C)c(=O)n2C	-13	-4	2	17	.	2
CCOc1ccc(NC(=O)CC2C(=O)N(c3cccc(OC)c3)C(=O)N2CCOC)cc1 (stereo not drawn)	-12	6	24	-5	15	.
OC(CNCC(c1ccco1)N1CCCCC1)c1ccccc1 (stereo not drawn)	63*	58	1	21	.	1
O=C(Nc1ccccc1)N1CCN(Cc2ccc3c(c2)OCO3)CC1	58*	60	2	-7	.	-2
OC(COCC1COc2ccccc2O1)CN1CCN(c2ccccc2F)CC1 (stereo not drawn)	25	89*	-1	28	.	0
Cc1cc(C)c(S(=O)(=O)Nc2cc(SCC(=O)O)c(O)c3ccccc23)cc1C	29	68	30	82*	13	0
CCOC(=O)c1cc(-c2nnc(-c3ccc(Cl)cc3)o2)c(C)nc1C	-11	-7	4	6	.	40*
Fc1cccc(NC(=S)NNc2c3ccccc3nc3ccccc23)c1	-19	-13	43	80*	0	1
CSC(=NCc1cccnc1)NS(=O)(=O)c1cccs1	71*	-7	0	-15	.	3
COCCCNC(=S)NNC(=O)c1ccc(S(=O)(=O)N2CCC(C)CC2)cc1	-48	-14	17	7	2	-1
COc1ccccc1-c1nnc(SCC(=O)OC(C)C)o1	-10	-7	8	13	.	1
Fc1ccccc1COc1ccc(Br)cc1CNCc1ccncc1	20	80*	4	20	.	-1
O=C(Nc1ccc(Cl)cc1)Nc1nnc(Cc2ccc([N+](=O)[O-])cc2)s1	15	30	5	16	12	-18
CCc1nnc(NC(=O)CSc2ccc(-c3nc4ccc(C)cc4[nH]3)cn2)s1	31	1	2	58*	12	-3
COc1ccc(O)c(C(=O)c2cc(SCC(=O)O)c3nc4sc5c(c4c(=O)n3c2)CCCC5)c1	41	46	24	108*	19	.
CCCn1c(SCC(=O)c2ccc(CC)cc2)n[nH]c1=O	-21	-23	1	2	.	-1
CC(C)(O)C1Cc2cc(/C=C/C(=O)O)c(O)cc2O1 (stereo not drawn)	-25	32	16	61*	19	-6
CCOC(=O)/C=C/C(=O)Nc1ccc(Oc2ccccc2)cc1	-11	-1	20	-5	22	-3
CC(=O)Nc1ccc(/C=C2/Sc3ccccc3C2=O)cc1	-28	29	19	72*	22	0
NC(=O)C1CCN(C2CC(=O)NC2=O)CC1 (stereo not drawn)	-9	-1	30	-4	6	0
CC1CN(C2CCN(S(=O)(=O)c3ccccc3)CC2)CC(C)O1 (stereo not drawn)	34	61	0	24	12	-4
O=Cc1cn(CCC(=O)O)nc1-c1cccc(Br)c1	-4	-10	16	-2	9	1
CCOC(=O)c1c(NC(=O)/C=C/C(=O)O)sc(C)c1-c1ccc(C(C)(C)C)cc1	-15	-12	3	15	6	0
O=C(NCCNC1CCC(c2ccccc2)CC1)c1cccs1 (stereo not drawn)	12	44	23	9	9	-2
O=C(c1cccs1)N1CCN(S(=O)(=O)N2CCCCC2)CC1	-13	4	8	5	.	-3
SMILES	Mcl1-Bid inh	14-3-3 Bad PPI	Hck Nef HTS	Mcl1 Noxa PPI	Biofilm kill mix	Bim-Mcl-1
O=C(CC1NCCNC1=O)OCCCc1ccccc1 (stereo not drawn)	-22	2	6	-1	.	1
CCc1nc(Nc2ccc3c(c2)OCCO3)c2oc3ccccc3c2n1	32	86*	-15	32	.	4
COc1cc(/C=N/N2C(=O)CSC2=S)ccc1O	-29	8	1	17	.	2
CCCCSc1nc(C(=O)O)cc(=O)[nH]1	6	-15	26	19	15	.
O=C(Nc1ccccc1N1CCOCC1)c1cccnc1Cl	-39	3	0	4	-2	0
CN(NC(=O)c1ccc(Cl)cc1)c1cccc(Cl)n1	-9	-3	3	14	.	-3
COC(=O)CCC(=O)OC1(C)C(=O)C2=CN(C(CO)CO)C(c3ccc(OC)cc3)=CC2=C(Br)C1=O (stereo not drawn)	-58	-8	8	19	6	.
C/C(=N/NC(=O)c1ccccn1)c1ccc(O)cc1	96*	-2	8	1	7	.
COc1cc(C(=S)N2CCN(c3ccccc3Cl)CC2)cc(O)c1O	-54	-16	36	60*	5	-8
COc1cc(/C=N/N(C)c2ccccc2)cc(Cl)c1O	-23	15	0	67*	.	-2
Cc1cccn2c(=O)c3cc(C#N)c(=N)n(Cc4ccncc4)c3nc12	5	5	-1	-16	.	-1
Cc1ccc(C(=O)Nc2nc(-c3cc(Cl)sc3Cl)cs2)cc1	-5	12	5	53*	.	5
Cc1ccc(S(=O)(=O)Nc2c(C)n(C)n(-c3ccccc3)c2=O)cc1C(=O)OCC(=O)N1CCCC(C)C1 (stereo not drawn)	-37	-8	7	0	-1	0
COc1ccc2cc(C)c3nnc(SCC(=O)Nc4nc(-c5ccc(F)cc5)cs4)n3c2c1	45	86*	38	-32	7	-5
COc1ccc2ccccc2c1CN1CCCC(CO)C1 (stereo not drawn)	7	31	1	20	.	-3
Cn1nnnc1SCC1=C(C(=O)O)N2C(=O)C(NC(=O)C3CC3c3ccccc3)C2SC1 (stereo not drawn)	-56	-1	10	26	13	3
O=C(CNCC1CCCO1)N1CCN(S(=O)(=O)c2ccc3ccccc3c2)CC1 (stereo not drawn)	15	73*	0	26	.	2
N#Cc1c(NC(=O)c2ccncc2)sc2c1CCC2	-45	14	10	69*	.	0
OC(COCc1ccc2c(c1)OCO2)CN1CCN(Cc2ccccc2)CC1 (stereo not drawn)	52*	79*	-25	23	.	-3
Cc1cccc(Cc2nnc(CCC(=O)NCc3cn4ccccc4n3)o2)c1	-46	2	17	6	16	0
Cc1ccnc(SCCn2c(N3CCOCC3)nc3c2c(=O)n(C)c(=O)n3C)n1	.	.	7	.	.	.

Screening results: PubChem BioAssay, several laboratories
